Substitutions are numbered along the chain they refer to.
Legend:
Settings in all cases: stereoisomer not certain
OR56B4 (Homo sapiens) = target: T1, OR56B4 (Homo sapiens) (UniProt Q8NH76)
T1 sequence (whole entry): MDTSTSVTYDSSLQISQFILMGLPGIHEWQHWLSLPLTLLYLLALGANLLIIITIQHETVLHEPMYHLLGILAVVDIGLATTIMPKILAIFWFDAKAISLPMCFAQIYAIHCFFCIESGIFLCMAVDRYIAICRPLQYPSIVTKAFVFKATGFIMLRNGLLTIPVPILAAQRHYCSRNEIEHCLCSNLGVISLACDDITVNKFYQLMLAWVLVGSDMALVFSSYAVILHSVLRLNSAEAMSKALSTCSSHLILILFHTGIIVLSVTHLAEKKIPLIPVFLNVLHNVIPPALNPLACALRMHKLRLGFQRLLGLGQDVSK
Method in brief: (§1)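 Assay methods differ from source to source, frequently being transient luciferase assays in mammalian cell lines. For each receptor–molecule pair, the label responsive (active) applies when the original authors judged the measured signal statistically different from baseline, and non-responsive (inactive) applies otherwise.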

OR5A1 (Homo sapiens) = target: T2, OR5A1 (Homo sapiens) (UniProt Q8NGJ0)
T2 sequence (whole entry): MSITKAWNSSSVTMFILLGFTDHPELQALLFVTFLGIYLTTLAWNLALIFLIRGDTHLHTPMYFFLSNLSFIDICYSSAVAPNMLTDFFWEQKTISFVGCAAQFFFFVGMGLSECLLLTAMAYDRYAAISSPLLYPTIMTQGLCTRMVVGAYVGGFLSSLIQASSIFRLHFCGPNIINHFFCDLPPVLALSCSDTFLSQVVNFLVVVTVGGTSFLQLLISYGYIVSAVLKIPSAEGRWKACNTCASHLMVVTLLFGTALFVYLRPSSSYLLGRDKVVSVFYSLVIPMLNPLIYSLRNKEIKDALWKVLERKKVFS
Method in brief: as §1

OR5A1 D183N = test system: T3, OR5A1 D183N
T3 sequence (whole entry): T2 sequence (whole entry) with D183N
Method in brief: as §1

OR5A2 (Homo sapiens) = target: T4, OR5A2 (Homo sapiens) (UniProt Q8NGI9)
T4 sequence (whole entry): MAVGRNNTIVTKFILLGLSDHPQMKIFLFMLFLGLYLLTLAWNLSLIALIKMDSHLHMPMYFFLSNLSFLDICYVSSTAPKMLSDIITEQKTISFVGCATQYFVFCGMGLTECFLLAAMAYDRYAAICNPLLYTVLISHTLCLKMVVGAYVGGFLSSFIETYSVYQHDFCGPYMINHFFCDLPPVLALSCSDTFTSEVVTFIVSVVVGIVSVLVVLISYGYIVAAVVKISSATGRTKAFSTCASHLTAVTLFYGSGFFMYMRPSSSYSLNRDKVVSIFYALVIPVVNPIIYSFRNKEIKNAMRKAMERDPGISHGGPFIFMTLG
Method in brief: as §1

OR5AC2 (Homo sapiens) = target: T5, OR5AC2 (Homo sapiens) (UniProt Q9NZP5)
T5 sequence (whole entry): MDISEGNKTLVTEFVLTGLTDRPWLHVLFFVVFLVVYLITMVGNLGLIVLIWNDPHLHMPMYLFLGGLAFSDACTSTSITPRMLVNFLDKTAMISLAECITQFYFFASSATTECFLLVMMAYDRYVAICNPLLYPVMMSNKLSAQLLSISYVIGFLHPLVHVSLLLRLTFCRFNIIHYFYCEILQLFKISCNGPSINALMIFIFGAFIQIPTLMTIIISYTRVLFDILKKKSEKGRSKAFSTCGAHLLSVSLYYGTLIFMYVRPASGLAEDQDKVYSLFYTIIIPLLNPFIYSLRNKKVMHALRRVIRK
Method in brief: as §1

OR5AK2 (Homo sapiens) = target: T6, OR5AK2 (Homo sapiens) (UniProt Q8NH90)
T6 sequence (whole entry): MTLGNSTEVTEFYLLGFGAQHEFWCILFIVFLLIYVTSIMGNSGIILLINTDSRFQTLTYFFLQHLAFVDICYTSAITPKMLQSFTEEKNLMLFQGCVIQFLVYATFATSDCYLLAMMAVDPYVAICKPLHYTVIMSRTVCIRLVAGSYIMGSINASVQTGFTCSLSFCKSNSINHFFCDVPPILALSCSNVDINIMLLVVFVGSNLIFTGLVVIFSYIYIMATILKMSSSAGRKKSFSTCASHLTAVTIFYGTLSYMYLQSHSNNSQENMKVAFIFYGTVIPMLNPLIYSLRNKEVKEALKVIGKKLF
Method in brief: as §1

OR5AN1 (Homo sapiens) = target: T7, OR5AN1 (Homo sapiens) (UniProt Q8NGI8)
T7 sequence (whole entry): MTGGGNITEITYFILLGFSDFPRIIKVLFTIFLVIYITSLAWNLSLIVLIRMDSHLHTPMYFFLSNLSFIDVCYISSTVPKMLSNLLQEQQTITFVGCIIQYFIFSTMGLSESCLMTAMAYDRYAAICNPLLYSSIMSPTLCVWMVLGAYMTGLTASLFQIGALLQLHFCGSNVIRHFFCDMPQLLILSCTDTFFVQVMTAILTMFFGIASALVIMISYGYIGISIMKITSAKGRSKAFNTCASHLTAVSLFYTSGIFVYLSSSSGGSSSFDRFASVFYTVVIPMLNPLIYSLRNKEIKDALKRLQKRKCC
Method in brief: as §1

OR5AP2 (Homo sapiens) = target: T8, OR5AP2 (Homo sapiens) (UniProt Q8NGF4)
T8 sequence (whole entry): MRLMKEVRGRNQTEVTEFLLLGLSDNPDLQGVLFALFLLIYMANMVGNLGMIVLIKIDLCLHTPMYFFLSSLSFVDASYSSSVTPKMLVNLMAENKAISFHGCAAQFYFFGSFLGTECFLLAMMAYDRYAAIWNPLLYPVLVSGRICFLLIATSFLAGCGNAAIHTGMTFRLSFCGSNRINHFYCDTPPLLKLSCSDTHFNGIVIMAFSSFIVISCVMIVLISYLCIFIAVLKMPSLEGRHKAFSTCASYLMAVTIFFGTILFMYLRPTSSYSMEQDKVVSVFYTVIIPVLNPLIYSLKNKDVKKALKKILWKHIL
Method in brief: as §1

OR5AR1 (Homo sapiens) = target: T9, OR5AR1 (Homo sapiens) (UniProt Q8NGP9)
T9 sequence (whole entry): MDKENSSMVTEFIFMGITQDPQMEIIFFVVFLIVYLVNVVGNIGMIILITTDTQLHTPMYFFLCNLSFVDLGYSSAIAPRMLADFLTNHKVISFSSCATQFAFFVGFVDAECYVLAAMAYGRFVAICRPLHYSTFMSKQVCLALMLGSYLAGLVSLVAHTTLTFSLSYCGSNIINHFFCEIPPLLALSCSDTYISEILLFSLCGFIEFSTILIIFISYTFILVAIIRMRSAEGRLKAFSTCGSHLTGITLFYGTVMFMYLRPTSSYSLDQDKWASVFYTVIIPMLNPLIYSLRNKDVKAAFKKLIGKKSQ
Method in brief: as §1

OR5AS1 (Homo sapiens) = target: T10, OR5AS1 (Homo sapiens) (UniProt Q8N127)
T10 sequence (whole entry): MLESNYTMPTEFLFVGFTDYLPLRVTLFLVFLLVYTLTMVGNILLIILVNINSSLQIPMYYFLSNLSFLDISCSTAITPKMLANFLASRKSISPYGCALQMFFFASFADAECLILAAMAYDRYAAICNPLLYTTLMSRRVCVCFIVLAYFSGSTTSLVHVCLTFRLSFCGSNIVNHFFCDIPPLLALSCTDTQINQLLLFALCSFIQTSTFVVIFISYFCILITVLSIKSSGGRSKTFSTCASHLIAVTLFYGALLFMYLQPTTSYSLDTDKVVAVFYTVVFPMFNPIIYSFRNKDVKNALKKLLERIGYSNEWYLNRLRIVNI
Method in brief: as §1

OR5AU1 (Homo sapiens) = target: T11, OR5AU1 (Homo sapiens) (UniProt Q8NGC0)
T11 sequence (whole entry): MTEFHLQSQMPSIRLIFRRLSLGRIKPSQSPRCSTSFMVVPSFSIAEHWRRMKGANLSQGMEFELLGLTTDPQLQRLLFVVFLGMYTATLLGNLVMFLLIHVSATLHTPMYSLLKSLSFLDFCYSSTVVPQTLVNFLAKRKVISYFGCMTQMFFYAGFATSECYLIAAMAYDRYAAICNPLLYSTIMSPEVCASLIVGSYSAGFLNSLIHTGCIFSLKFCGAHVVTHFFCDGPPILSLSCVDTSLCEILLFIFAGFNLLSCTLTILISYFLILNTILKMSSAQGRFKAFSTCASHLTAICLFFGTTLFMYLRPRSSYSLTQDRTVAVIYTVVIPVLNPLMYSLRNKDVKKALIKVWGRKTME
Method in brief: as §1

OR5B12 (Homo sapiens) = target: T12, OR5B12 (Homo sapiens) (UniProt Q96R08)
T12 sequence (whole entry): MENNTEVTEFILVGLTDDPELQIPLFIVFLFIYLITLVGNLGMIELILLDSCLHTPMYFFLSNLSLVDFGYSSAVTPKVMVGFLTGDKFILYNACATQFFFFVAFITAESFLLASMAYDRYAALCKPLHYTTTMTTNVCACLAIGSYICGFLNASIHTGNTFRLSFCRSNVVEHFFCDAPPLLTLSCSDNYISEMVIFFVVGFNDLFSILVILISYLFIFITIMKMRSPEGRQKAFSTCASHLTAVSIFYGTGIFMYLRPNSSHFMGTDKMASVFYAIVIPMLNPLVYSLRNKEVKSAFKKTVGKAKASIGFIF
Method in brief: as §1

OR5B17 (Homo sapiens) = target: T13, OR5B17 (Homo sapiens) (UniProt Q8NGF7)
T13 sequence (whole entry): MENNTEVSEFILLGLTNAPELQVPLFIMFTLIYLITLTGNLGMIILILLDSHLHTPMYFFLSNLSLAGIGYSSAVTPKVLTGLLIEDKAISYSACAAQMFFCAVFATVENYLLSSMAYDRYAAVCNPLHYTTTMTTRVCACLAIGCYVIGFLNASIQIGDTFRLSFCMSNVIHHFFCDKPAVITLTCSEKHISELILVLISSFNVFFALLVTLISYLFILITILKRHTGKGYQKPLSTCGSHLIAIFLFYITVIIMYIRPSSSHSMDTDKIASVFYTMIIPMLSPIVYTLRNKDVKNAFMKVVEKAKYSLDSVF
Method in brief: as §1

OR5B2 (Homo sapiens) = target: T14, OR5B2 (Homo sapiens) (UniProt Q96R09)
T14 sequence (whole entry): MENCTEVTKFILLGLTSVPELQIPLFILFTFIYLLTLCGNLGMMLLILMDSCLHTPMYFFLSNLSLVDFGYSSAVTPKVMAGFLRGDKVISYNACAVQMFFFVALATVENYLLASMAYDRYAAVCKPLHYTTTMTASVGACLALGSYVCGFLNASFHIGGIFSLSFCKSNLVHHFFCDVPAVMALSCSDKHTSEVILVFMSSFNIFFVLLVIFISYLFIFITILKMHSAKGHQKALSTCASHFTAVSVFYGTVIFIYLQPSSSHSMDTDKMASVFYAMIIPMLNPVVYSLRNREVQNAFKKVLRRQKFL
Method in brief: as §1

OR5B2 E6D = test system: T15, OR5B2 E6D
T15 sequence (whole entry): T14 sequence (whole entry) with E6D
Method in brief: as §1

OR5B21 (Homo sapiens) = target: T16, OR5B21 (Homo sapiens) (UniProt A6NL26)
T16 sequence (whole entry): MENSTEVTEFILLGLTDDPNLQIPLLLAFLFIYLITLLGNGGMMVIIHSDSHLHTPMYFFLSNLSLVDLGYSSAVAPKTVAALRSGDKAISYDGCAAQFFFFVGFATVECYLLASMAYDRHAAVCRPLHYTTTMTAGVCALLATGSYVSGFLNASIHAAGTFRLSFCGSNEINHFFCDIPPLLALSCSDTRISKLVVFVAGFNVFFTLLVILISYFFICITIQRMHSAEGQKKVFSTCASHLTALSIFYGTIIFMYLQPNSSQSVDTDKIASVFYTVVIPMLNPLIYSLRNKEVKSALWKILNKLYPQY
Method in brief: as §1

OR5B3 (Homo sapiens) = target: T17, OR5B3 (Homo sapiens) (UniProt Q8NH48)
T17 sequence (whole entry): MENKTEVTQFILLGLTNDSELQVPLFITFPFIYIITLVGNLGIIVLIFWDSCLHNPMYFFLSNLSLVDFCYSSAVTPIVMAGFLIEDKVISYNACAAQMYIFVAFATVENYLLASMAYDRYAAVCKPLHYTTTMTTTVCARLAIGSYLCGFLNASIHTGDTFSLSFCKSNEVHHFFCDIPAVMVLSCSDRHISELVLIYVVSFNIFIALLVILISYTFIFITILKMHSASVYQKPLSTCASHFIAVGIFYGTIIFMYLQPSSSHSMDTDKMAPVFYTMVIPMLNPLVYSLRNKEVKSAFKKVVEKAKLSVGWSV
Method in brief: as §1

OR5B3 I198V G247A = test system: T18, OR5B3 I198V G247A
T18 sequence (whole entry): T17 sequence (whole entry) with I198V, G247A
Method in brief: as §1

Measured: odorant receptor agonist call

CCCCCC1CCCC(=O)O1 (centres undefined)
active: OR56B4 (Homo sapiens)

Cc1cnc(C)c(C)n1
inactive: OR56B4 (Homo sapiens) | OR5A1 (Homo sapiens) | OR5A1 D183N | OR5A2 (Homo sapiens) | OR5AC2 (Homo sapiens) | OR5AK2 (Homo sapiens) | OR5AN1 (Homo sapiens) | OR5AP2 (Homo sapiens) | OR5AR1 (Homo sapiens) | OR5AS1 (Homo sapiens) | OR5AU1 (Homo sapiens) | OR5B12 (Homo sapiens) | OR5B17 (Homo sapiens) | OR5B2 (Homo sapiens) | OR5B2 E6D | OR5B21 (Homo sapiens) | OR5B3 (Homo sapiens) | OR5B3 I198V G247A
